In the EternaBench riboswitch data:

Columns and labels:
MS2 coat protein [1] = assay: apparent Kd, MS2 coat protein; higher = weaker binding; RNA-MaP array; theophylline 2 mM where present
In short: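 The apparent Kd is the median of filtered binding-curve fits, one per cluster, to green signal normalised to red-channel RNA signal and control-cluster median Fmax. The clusters were on Illumina sequencing chips, and stalled E. coli RNA polymerase had transcribed the designs on them. Titration used SNAP-549-labelled MS2 coat protein from 0.7 or 1.5 nM, doubling to 3 µM, without and then with constant ligand, in 100 mM Tris-HCl pH 7.5, 80 mM KCl, 4 mM MgCl2, BSA, DTT, yeast tRNA and Tween-20.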

MS2 coat protein [2] = assay: apparent Kd, MS2 coat protein; higher = weaker binding; RNA-MaP array
In short: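 Incubations were done at room temperature with fluorescently labeled MS2 coat protein at 1.5 nM to 3 μM and designed RNAs transcribed on an Illumina sequencing chip from sequenced DNA templates, with or without input ligand. Apparent Kd is the median of binding curves fitted for each cluster. Designs with fewer than 10 measured clusters were excluded.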

[3] = designed as: OFF switch for theophylline, no ligand
[4] = ligand present: theophylline, designed as: OFF switch for theophylline
[5] = designed as: ON switch for theophylline, no ligand
[6] = ligand present: theophylline, designed as: ON switch for theophylline
[7] = designed as: ON switch for flavin mononucleotide, no ligand
[8] = ligand present: flavin mononucleotide, designed as: ON switch for flavin mononucleotide
[9] = designed as: OFF switch for flavin mononucleotide, no ligand
[10] = ligand present: flavin mononucleotide, designed as: OFF switch for flavin mononucleotide

Sequence | apparent Kd (MS2 coat protein [1]; [3]) [nM] | apparent Kd (MS2 coat protein [1]; [4]) [nM] | apparent Kd (MS2 coat protein [1]; [5]) [nM] | apparent Kd (MS2 coat protein [1]; [6]) [nM] | other results
AGACAUGAGGAUCACCCAUGUAGUACGGAUACCAGAUCCAGAUGCAUCCCUUGGCAGCUGUGGUACAGCGUUACAUCGCUCGUAG | 20 | 20.6 |  |  | 
CAGAGCUACCGGGAUACCAGAAUUGGUAUUCCUAUAUUUCUUACAUGAGGAUCACCCAUGUUCCCUUGGCAGCUUGGUAGCUCUG | 80.9 | 446 |  |  | 
UAUAUAUUGAUGGAUACCAGCAGAGAAAACGUUUAUCCUAACAUGAGGAUCACCCAUGUAUGCCCUUGGCAGCUGUUGAUAUAUA | 22.2 | 32.6 |  |  | 
GCACUACAUGAGGAUCACCCAUGUGCAGAUACCAGAGGUGUAUGCCUCCCUUGGCAGCUGCGUCGCUCUGGCAGCUUGUGGGUUG |  |  | 100 | 153 | 
AAAACACAUGAGGAUCACCCAUGUCGUGAUACCAGUCAACAUGAGGACCCUUGGCAGCAUAAAAUGGGUAACAUGAGGAUCACCC | 85.1 | 133 |  |  | 
AAGGUAUCACAGACAUGGGUGUACUGUGAUACCAGCUAGGAAACUAGCCCUUGGCAGCACAUGAGGAUCACCCAUGUAAGAAUAA | 47.4 | 141 |  |  | 
AAACAUUGCUGCGAUACCAGACAUGAGGAUCACCCAUGUACCAAGAAAACGUACAUAAAUGUCCCUUGGCAGCGCAGCAAUGAAA | 498 | 1290 |  |  | 
GCUGUAAGUGCAGAUACCAGCAGGUGAUAUUUCUAAUGACAUGAGGAUCACCCAUGUAACUGCCCUUGGCAGCUGCACUUACAGC |  |  | 57.6 | 12.9 | 
UUAAGAGGCUAUCCACUUUGAUUUUGUGAUACCAGAAUAAUUUUAUUCCCUUGGCAGCAUGACAUGAGGAUCACCCAUGUGUCUU |  |  | 37.4 | 72.4 | 
GGUGGCGUGACGGAUACCAGCCACCACCGAUAGACCACAUGAGGAUCACCCAUGUUGGGUGGCCCUUGGCAGCUGUCGUGCGGCG |  |  | 230 | 56.7 | 
AACAUGAGGAUCACCCAUGUAAAAUGGGAUACCAGAGACGAAAGUCUCCCUUGGCAGCCCACUGCCUCCUUUACGAAAGUAGAGG |  |  | 31.6 | 18.2 | 
UGUAUGUGAUUUGAUACCAGUUCUGCUGGUAAAACAUGAGGAUCACCCAUGUUACUUUGGGACCCUUGGCAGCAAAUCGCAUACU |  |  | 201 | 13.9 | 
AUCGUACCUGAGGAUACCAGCAUGUGAUCAUAACAUGAGGAUCACCCAUGUAAUCAGUGAUGCCCUUGGCAGCUUGGUCGAUACA |  |  | 54.2 | 34.9 | 
AGUGUUAUAACUGAUACCAGACUUUUGCUUAUACAUGAGGAUCACCCAUGUAAAAUGGUUGUCCCUUGGCAGCAGAAAAUACACA |  |  | 84 | 20.4 | 
AUUAAUUGUCGUGAUACCAGACUUACAUGAGGAUCACCCAUGUUACUUAAGAUUUUUGUUGUCCCUUGGCAGCACUUUUUAAUUA | 24.1 | 18.9 |  |  | 
AAUAUAAAAUAAAGAAAAUUUAUAUCUGAUACCAGACUCUCAUGGGUCCCUUGGCAGCAGUAACAUGAGGAUCACCCAUGUAUUA |  |  | 114 | 16.5 | 
AGAAUAACACAUGAGGAUCACCCAUGUGAUACCAGCUAGGAAACUAGCCCUUGGCAGCACAUAAUCCUCAUGAGCUGCCAUAAUA | 12.8 | 21.4 |  |  | 
AUUAAUAGUUGUGAUACCAGACUUACAUGAGGAUCACCCAUGUUACUUAAGUGUUUUGAUGUCCCUUGGCAGCACUGUUUAGUUA |  |  | 25.5 | 13.4 | 
AGCCCUGUACUAGAUACCAGCUACAUGAGGAUCACCCAUGUGCGUCAAGACUGACUGUGUAGCCCUUGGCAGCUGCUCGCAUGUA | 22.1 | 32.2 |  |  | 
UGUAACAUGAGGAUCACCCAUGUGAGUGAUACCAGACUAGUGUUGGUCCCUUGGCAGCACGCUGGGCGAGUGUGUAGUCUAUGCG |  |  | 92.8 | 120 | 
UACAUGAGGAUCACCCAUGUAUGAAUAGAUACCAGAUAAAAUAAGGUCCCUUGGCAGCUAGUGAAUCGAGGGUGGGUAUCAUGAU | 10.4 | 10.8 |  |  | 
AAUAACAUGAGGAUCACCCAUGUAAAAGAUACCAGAUGCAUGAUGAUCCCUUGGCAGCUUAACGCUGAUUGAUUACAAUCAGCGA |  |  | 28.6 | 87 | 
AUACCUAAUGUUACAUUUACCUUAUCAGAUACCAGACUUUACGUUGUCCCUUGGCAGCUGUAUCACAUGAGGAUCACCCAUGUUG |  |  | 16 | 15.7 | 
ACAUGAGGAUCACCCAUGUGAAGGCACGAUACCAGCUGAUCCCGUGGCCCUUGGCAGCGUCCGGUUUGGUCCGGCGGAUGAGACG |  |  | 24.1 | 24.9 | 
UAUAUAUAUAUUGAUACCAGCAGAGAAAACGUUUAUCCUAACAUGAGGAUCACCCAUGUAUGCCCUUGGCAGCGAUAUAUAUAUA | 24.5 | 32.5 |  |  | 
ACGGAGAUUGCUAAAUGUUGGCGAGCGGAUACCAGCCUAUUAUUGGGCCCUUGGCAGCCGACAUGAGGAUCACCCAUGUAAACAA |  |  | 79 | 126 | 

Sequence | apparent Kd (MS2 coat protein [1]; [3]) [nM] | apparent Kd (MS2 coat protein [1]; [4]) [nM] | apparent Kd (MS2 coat protein [1]; [5]) [nM] | apparent Kd (MS2 coat protein [1]; [6]) [nM] | other results
GGUGGGACUUGUGAUACCAGCCUAAUUCUAAACGAAUUGCACAUGAGGAUCACCCAUGUCGGCCCUUGGCAGCAUGAGUAUUUAU |  |  | 114 | 36.8 | 
UGAUCCUACAGAGAUACCAGUGCCGCUAGAUAACUAUGCACAUGAGGAUCACCCAUGUAACACCCUUGGCAGCUCAACUAAAGGG |  |  | 92.2 | 115 | 
AUUCCAUAGGUGCAGUUGUUAAAUGGCGAUACCAGCGUGGAAACACGCCCUUGGCAGCGCCAAAACAUGAGGAUCACCCAUGUUA | 95.8 | 186 |  |  | 
AAACAUGACAUGGAUACCAGACACAUGAGGAUCACCCAUGUUGAGGAUCACCCAUGUCCCGUCCCUUGGCAGCCAGCAUGAGGAU | 9.49 | 10.2 |  |  | 
CUCUGAGUCCGCAAGGACUCAGAGGCGGAUACCAGCGAGGUCCAUCGCCCUUGGCAGCCGAACAUGAGGAUCACCCAUGUCGGUA |  |  | 10.4 | 14.8 | 
AGACAUGAGGAUCACCCAUGUAGUACGGAUACCAGAUCCAGAUGCGUCCCUUGGCAGCUGUAGUACAGCGUUACGUCGCUCAUAG | 25.2 | 61 |  |  | 
GGGCCCGGGCGCGAGCCCGGGCCCAUUGAUACCAGUGAAUGUGUACGCCCUUGGCAGCGAAUCCUAACAUGAGGAUCACCCAUGU |  |  | 43.3 | 53.8 | 
UAUAUAUAUAUUGAUACCAGCAGAGAAAACGUAUAUCCUAACAUGAGGAUCACCCAUGUAUGCCCUUGGCAGCGAUAUAUAUAUA | 24.3 | 31.4 |  |  | 
AGGAACAUGAGGAUCACCCAUGUAAGCGAUACCAGUGAUAUGUUGCGCCCUUGGCAGCGCAAGUGUGUGUGAAAGAUGUAAGAUU | 16.5 | 33.4 |  |  | 
UGAUCCUAGACUGAUACCAGUCAUGAGUACAUGAGGAUCACCCAUGUCCAGGGACUCAAUGACCCUUGGCAGCAGAACCUAGUUC |  |  | 193 | 147 | 
GGCCGGUGCGCUUUGAAGCGACGGCGUGAUACCAGAUGUAAGAGCGUCCCUUGGCAGCACGUUUACAUGAGGAUCACCCAUGUCU |  |  | 196 | 131 | 
UGUAUGUGAUGUGAUACCAGUCCAAUACUGGUAACAUGAGGAUCACCCAUGUAAUGAUGGGACCCUUGGCAGCACAUCGCAUACU |  |  | 212 | 111 | 
GUUACAUGGCAAGCAUGUAUAUGGAUAGAUACCAGUUGAUAUUAAGACCCUUGGCAGCUGAGUACAUGAGGAUCACCCAUGUAAG | 42.5 | 90.8 |  |  | 
AUAUGAAAGAGUGAUACCAGACUACAUGAGGAUCACCCAUGUGACAUUUAAAUAUCAUUUGUCCCUUGGCAGCACAUUAAGUACA | 38.8 | 44.9 |  |  | 
UACAUGAGGAUCACCCAUGUAAGGUGAGAUACCAGUGAUAUGCUACACCCUUGGCAGCUCACGGCUGACUAUCAGCACACAUGUA |  |  | 27 | 16.3 | 
UGGUCACUAGGAGAUACCAGCCGACAUGAGGAUCACCCAUGUAACCGGCGUCCUCCCUUAGGCCCUUGGCAGCUCGUAGUUGCUC | 12.2 | 156 |  |  | 
GAAGCGUGAGCAGGAUAUUUAGACAUGAGGAUCACCCAUGUGUGCUAACUAGAAUGCAGGUUUUUAAAGAAGGGCUCCUAGAUU |  |  |  |  | apparent Kd (MS2 coat protein [2]; [7]): 11.4 nM; apparent Kd (MS2 coat protein [2]; [8]): 7.11 nM
UGAAAACCGUCAUAAACAAACAUGAGGAUCACCCAUGUAGCUAAGGAUAUUGACAAACAAAGACUCAAGAAGGUAGAACCUACA |  |  |  |  | apparent Kd (MS2 coat protein [2]; [9]): 7.99 nM; apparent Kd (MS2 coat protein [2]; [10]): 7.26 nM
UAAGAUUCUGUAGGAUAUCAAAUACAUGAGGAUCACCCAUGUAACCUGAUUUCUGAUCCUCAGUGUGAGAAGGACAAUUAAGCC |  |  |  |  | apparent Kd (MS2 coat protein [2]; [9]): 22.1 nM; apparent Kd (MS2 coat protein [2]; [10]): 21.2 nM
CGAAGAAAACGGAAAUCAAUAACAUGAGGAUCACCCAUGUCUCAGGAUAUAAGAGAAGGAUGUAGUUAGAAGGGAGAGUUAUGU |  |  |  |  | apparent Kd (MS2 coat protein [2]; [7]): 54.7 nM; apparent Kd (MS2 coat protein [2]; [8]): 42.4 nM
ACAACUCUCACAGGAUAUUGACAUGAGGAUCACCCAUGUAAUCCAGGGCGAACAUAGGACUGACACAAGAAGGGUGACACCAUC |  |  |  |  | apparent Kd (MS2 coat protein [2]; [7]): 20.1 nM; apparent Kd (MS2 coat protein [2]; [8]): 16.1 nM
CUCUGCUACCGGACUGGUUGGACAUGAGGAUCACCCAUGUACGAGGAUAUACGAAGAAGAACCAGGUAGAAGGCGUUUGGGUAC |  |  |  |  | apparent Kd (MS2 coat protein [2]; [9]): 14.4 nM; apparent Kd (MS2 coat protein [2]; [10]): 28.1 nM
AGUUCUGGAGGAUAUACAUCCUCAAUGUCCAACCUGCGGAUACAUGAGGAUCACCCAUGUAGAAGGCCACACAA |  |  |  |  | apparent Kd (MS2 coat protein [2]; [9]): 6.53 nM; apparent Kd (MS2 coat protein [2]; [10]): 9.75 nM
AGGCAACAUGAGGAUCACCCAUGUCAGGAUAUAGUAAACACAAAUACGAGAAAUAUAACUAGAAGGGACAUAAU |  |  |  |  | apparent Kd (MS2 coat protein [2]; [9]): 16.6 nM; apparent Kd (MS2 coat protein [2]; [10]): 18.5 nM
CAUUGAGCAGCUGAUACCAGUGCCUGAACUUACAUGAGGAUCACCCAUGUAUGCCCAAAACACCCUUGGCAGCAGAGGAAGAUCG |  |  |  |  | apparent Kd (MS2 coat protein [2]; [5]): 14.5 nM; apparent Kd (MS2 coat protein [2]; [6]): 13.9 nM
